Screening data from PubChem.
Compounds with a hit are over-represented: about 2.6% of the library has one in this group of screens.
proCasp7 act – counter-screen: procaspase-7 (human) activation; recombinant procaspase-7, Ac-DEVD-pNA absorbance 405 nm; D23A/D198A/D206A triple mutant, cannot self-cleave; scale: DMSO 0, 5 µM enzyme 100; activation, % at 8.5 µM; actives 0.093% (n = 330,000);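 active = percent activation above the screen-wide mean plus 3 SD, cut at about 25% in these data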
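Assay system: Uncleavable procaspase-7 mutant enzyme | Input: 2 µM procaspase-7 mutant as dispensed | Timing: 1 h compound preincubation, 2 h substrate cleavage, 25 °C | Repeats: One well per compound | Control set: DMSO wells as 0%, DMSO with 5 µM added PC-7 as 100% | Technique: Epi-absorbance of released pNA at 405 nm, two timepoints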
procasp3 activ – procaspase-3 (human) activation; P42574; actives 0.11% (n = 330,000); recombinant procaspase-3 D3A, Ac-DEVD-pNA absorbance 405 nm; activation, % at 8.5 µM; AID 463141;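 active = activation above the mean of all tested compounds plus 3 SD, cut at about 21% in these data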;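 also: 0% = DMSO alone and 100% = DMSO wells spiked with extra 5 µM PC-3 D3A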
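Technique: 405 nm absorbance of p-nitroaniline, reads at 0 and 120 min; Test system: Procaspase-3 D3A mutant; Incubation: 1 h enzyme-compound preincubation, then 2 h substrate reaction, 25 °C; Repeats: singlicate, each compound tested once; Benchmarks: low control DMSO wells, high control DMSO plus 5 µM PC-3 D3A.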
AHR act – human AHR activation | P35869 | actives 2.5% (n = 320,000) | activation, % at 5 µM | AHR-responsive luciferase reporter cells, luminescence; in the data active = activation above about 47%;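 also: 0% = vehicle wells and 100% = reference agonist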
Target sequence (P35869 whole entry, looked up): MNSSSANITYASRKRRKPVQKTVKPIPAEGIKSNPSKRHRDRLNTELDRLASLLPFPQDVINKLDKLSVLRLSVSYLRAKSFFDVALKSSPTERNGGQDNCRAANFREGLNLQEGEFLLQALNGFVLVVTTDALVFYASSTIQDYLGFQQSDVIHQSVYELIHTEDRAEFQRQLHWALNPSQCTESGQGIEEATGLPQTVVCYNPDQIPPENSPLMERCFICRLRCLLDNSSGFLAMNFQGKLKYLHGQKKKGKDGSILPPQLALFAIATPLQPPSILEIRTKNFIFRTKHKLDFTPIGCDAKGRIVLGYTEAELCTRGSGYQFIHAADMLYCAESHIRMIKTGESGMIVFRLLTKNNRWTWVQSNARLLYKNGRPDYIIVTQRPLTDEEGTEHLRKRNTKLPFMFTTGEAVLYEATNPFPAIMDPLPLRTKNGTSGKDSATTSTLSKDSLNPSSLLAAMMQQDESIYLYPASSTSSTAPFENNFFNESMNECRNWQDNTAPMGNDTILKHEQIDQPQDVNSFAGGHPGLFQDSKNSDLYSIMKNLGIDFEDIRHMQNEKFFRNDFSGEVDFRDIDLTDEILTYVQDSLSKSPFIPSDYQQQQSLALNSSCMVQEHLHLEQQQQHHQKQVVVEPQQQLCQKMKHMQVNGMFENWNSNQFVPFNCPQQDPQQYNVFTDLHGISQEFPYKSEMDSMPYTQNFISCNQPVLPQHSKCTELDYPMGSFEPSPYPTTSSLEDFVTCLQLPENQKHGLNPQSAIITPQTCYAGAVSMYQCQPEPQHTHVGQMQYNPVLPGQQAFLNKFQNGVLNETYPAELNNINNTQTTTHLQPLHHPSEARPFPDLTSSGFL
PolyA inhibitor – yeast polyadenylation inhibition | S. cerevisiae SKY197-pL101 polyadenylation reporter, beta-gal luminescence; efflux-impaired pdr1/pdr3 knockout yeast; score 100 = 6 SD above DMSO | activity score, % at 12 µM | actives 0.02% (n = 300,000);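 active = lowest replicate activity score at least 50, where 100 means six control SD above control mean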;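 also: yeast exposed to compound for 9 h at 30 °C; higher score means more reporter readthrough which indicates perturbed polyadenylation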
An asterisk follows results filed as active; nt = no result given.

SMILES	proCasp7 act	procasp3 activ	AHR act	PolyA inhibitor
O=C(Nc1ccc(Cl)cc1)c1ccc2ncsc2c1	-8	-4	49*	-21
CCC(=O)NC1=C(Nc2ccc(N)cc2)C(=O)c2ccccc2C1=O	-3	-2	55*	12
COc1ccc(C(CNC(=O)c2ccc(-c3cccc(C(F)(F)F)c3)o2)N2CCOCC2)cc1 (stereo not drawn)	4	8	0	-5
Cc1ccc(S(=O)(=O)NC2=C(N3CCN(c4ccccc4F)CC3)C(=O)c3ccccc3C2=O)cc1	2	5	7	-2
FC(F)(F)c1cccc(NC(=S)Nc2cccc(NC(=S)Nc3cccc(C(F)(F)F)c3)n2)c1	-11	3	66*	-7
Brc1ccc2[nH]ncc2c1	6	-1	2	-6
Cc1ccc(NC(=O)N2CCc3ccccc3C2)cc1	-3	4	16	17
O=C(Nc1ccccc1)c1cnc2n(c1=O)CCS2	11	9	54*	9
O=C(CNCC1CCCO1)Nc1ccc([N+](=O)[O-])cc1C(=O)Nc1ccccc1F (stereo not drawn)	1	7	43	8
COc1ccccc1NC(=O)c1oc2ccc(C)cc2c1C	-12	-1	60*	-8
COc1ccc(Nc2nc(C)cc(C)c2C#N)c(OC)c1	4	-1	34	5
Fc1ccccc1Nc1nc(N2CCOCC2)nc(N2CCOCC2)n1	nt	nt	nt	-29
CC(=O)Nc1ccc(C(=O)CSc2cc(C)c3cccc(C)c3n2)cc1	9	1	66*	-14
Cn1cc(C(=O)N/N=C/c2cc(Br)cs2)c2ccccc21	-1	1	50*	-1
O=C(Nc1cccc(-c2nc3ccccc3s2)c1)c1ccc2c(c1)OCO2	7	1	15	-16
CCN(CC)C(=O)Oc1ccc2c(c1)O/C(=C\c1ccco1)C2=O	-20	-4	4	59*
Cc1cc(CC(C)C)n(-c2nc3ccccc3c(=O)n2OCC(=O)N(C)C)n1	-3	7	15	nt
COCCC(=O)N1CCc2ccc(NC(=O)c3ccc(C(F)(F)F)cc3)cc2C1	0	5	72*	-18
CCCOc1cccc(C(=O)Nc2cccc(NC(=O)c3ccco3)c2)c1	-13	-15	48*	-4
Cc1cc(-c2nc3ncccc3o2)ccc1N	-1	-6	9	-5
COc1ccc(-c2cc(=O)c3ccccc3s2)cc1	0	0	94*	-25
Cn1c(SCC(=O)Nc2nccs2)nnc1-c1ccccn1	10	-2	5	-3
O=C1Nc2ccccc2/C1=N\N=C\c1ccc(O)c(O)c1	0	4	19	-29
O=C(Cc1cccs1)Nc1nnc(SCc2ccc(Br)cc2)s1	0	-6	48*	4
CCc1nnc(SCC(=O)NCCC2=CCCCC2)nc1CC	-13	-3	2	-6
SMILES	proCasp7 act	procasp3 activ	AHR act	PolyA inhibitor
CC(C)(CNC(=O)C1c2ccccc2-c2ccccc21)N1CCOCC1	0	3	2	4
COc1cccc(C(=O)N2CCC(n3nccc3NC(=O)CCOc3ccccc3)CC2)c1	-10	5	1	32
Cn1c(=O)n(C)c2cc(NC(=O)c3ccc(F)cc3)c(Br)cc21	12	-2	-9	-10
COc1cccc(-c2nnc(NC(=O)c3ccco3)s2)c1	0	7	3	-3
CC1CC(C)CN(C(=O)c2cc3ccccc3o2)C1 (stereo not drawn)	13	-6	58*	2
COc1ccc(Nc2nc(-c3cccs3)cs2)cc1	-6	-5	49*	6
CC(C)NC(=O)C(Cc1ccccc1)N1C(=O)c2ccccc2C1=O (stereo not drawn)	8	2	55*	-5
CCOc1ccc(NC(=O)CN(C)C(=O)c2cc([N+](=O)[O-])ccc2N2CCOCC2)cc1OCC	-9	-3	5	1
CC1CN(S(=O)(=O)c2cccc(C(=O)NCC3COc4ccccc4O3)c2)CC(C)O1 (stereo not drawn)	1	10	0	nt
Cc1ccsc1/C=N/NC(=O)c1sccc1C	8	0	48*	-9
COc1ccc(S(=O)(=O)N(C)c2ccc(C(=O)NCCC(C)C)cc2)cc1	15	12	5	4
COc1ccc(C)cc1Nc1n[n+](-c2ccccc2)c(-c2ccc(SC)cc2)s1	-2	-10	73*	-20
COc1ccc(C)cc1Nc1n[n+](-c2ccccc2)c(-c2ccc(NC(C)=O)cc2)s1	-18	-2	65*	6
COc1ccc(/C=N/Nc2cc(N3CCCC3)nc(N3CCCC3)n2)cc1	-8	2	68*	-15
COc1cc(CCC(=O)NNC(=O)c2cccc(Cl)c2)cc(OC)c1OC	1	4	-1	-7
Cn1c(=O)c(C(=O)NCCc2ccccc2)c(O)c2ccccc21	6	2	72*	26
Cc1ccc(NC(=O)c2sc3nc4c(c(-c5ccco5)c3c2N)CCC4)cc1	7	3	60*	2
COc1cccc(/C=N/Nc2ncnc3scc(-c4ccccc4)c23)c1OC	2	-31	53*	-4
CCOc1ccc(NC(=O)N2CCc3ccccc3C2)cc1	2	5	67*	12
Cc1[nH]c2ccccc2c1/C=N\NC(=O)CNc1ccc2c(c1)OCO2	-32	-25	68*	-12
COc1cc(/C=C2\SC(=O)N(CCNC(=O)c3c(C)noc3C)C2=O)cc(OC)c1OC	-2	3	1	nt
COc1ccc(-n2nc3cc(C)c(NC(C)=O)cc3n2)cc1	2	5	75*	-14
CCOc1ccccc1NC(=O)c1sc2ncn(CC(=O)N3CCOCC3)c(=O)c2c1C	12	-5	55*	-2
Cc1ccc(C)c(NCC(O)c2ccccc2)c1 (stereo not drawn)	12	5	52*	-20
Cn1/c(=N/NC(=O)c2ccccc2Br)sc2ccccc21	4	2	48*	-7
SMILES	proCasp7 act	procasp3 activ	AHR act	PolyA inhibitor
O=C(CSc1nnnn1CCCO)Nc1ccc2c(c1)OCO2	0	5	55*	7
CCc1nc(NCc2cccnc2)c2oc3ccccc3c2n1	-6	-1	64*	-11
O=C(NCc1nc2ncc(Br)cc2[nH]1)c1ccccc1	-6	-1	78*	14
CC1=C(C(=O)Nc2ccccc2)C(c2ccccc2[N+](=O)[O-])NC(=O)N1 (stereo not drawn)	-11	-4	27	-6
Cc1ccc2c(c1)/C(=C/c1ccccc1C)C(=O)N2	2	6	57*	-4
CC1=CC(C)(C)N(C(=O)CN2C(=O)c3ccccc3C2=O)c2ccc(C)cc21	-4	1	-1	-12
Cc1ccc(CNc2nc(C)cs2)cc1	7	-3	12	4
COc1ccc(/C=N\NC(=O)COc2ccccc2Cl)cc1Cn1nc(C)cc1C	8	12	0	6
O=C(CSc1nc2ccc(Cl)cc2[nH]1)c1c[nH]c2ccccc12	0	6	77*	nt
Nc1c(C(=O)Nc2ccc(F)cc2)sc2nc(-c3ccco3)ccc12	-22	-23	72*	-8
Cc1cc(C)nc(-n2nc(C)c(C3(O)C(=O)Nc4ccccc43)c2N)n1 (stereo not drawn)	-7	-2	56*	1
CC(C)CN(C(=O)c1ccco1)C1CCS(=O)(=O)C1 (stereo not drawn)	8	3	-1	1
